In ChEMBL document CHEMBL1148626, “Synthesis and biological evaluation of novel, peripherally selective chromanyl imidazolethione-based inhibitors of dopamine beta-hydroxylase” (2006) one finds Activity and Tmax data, which are given here for 30 compounds.

Structures are written as SMILES. Active and inactive are the calls of the source. The calls are words filed in the database; no cut-off is given here.

For test [1], the target named is T1, Dopamine beta-hydroxylase (Homo sapiens) (UniProt P09172).
T1 sequence (whole entry): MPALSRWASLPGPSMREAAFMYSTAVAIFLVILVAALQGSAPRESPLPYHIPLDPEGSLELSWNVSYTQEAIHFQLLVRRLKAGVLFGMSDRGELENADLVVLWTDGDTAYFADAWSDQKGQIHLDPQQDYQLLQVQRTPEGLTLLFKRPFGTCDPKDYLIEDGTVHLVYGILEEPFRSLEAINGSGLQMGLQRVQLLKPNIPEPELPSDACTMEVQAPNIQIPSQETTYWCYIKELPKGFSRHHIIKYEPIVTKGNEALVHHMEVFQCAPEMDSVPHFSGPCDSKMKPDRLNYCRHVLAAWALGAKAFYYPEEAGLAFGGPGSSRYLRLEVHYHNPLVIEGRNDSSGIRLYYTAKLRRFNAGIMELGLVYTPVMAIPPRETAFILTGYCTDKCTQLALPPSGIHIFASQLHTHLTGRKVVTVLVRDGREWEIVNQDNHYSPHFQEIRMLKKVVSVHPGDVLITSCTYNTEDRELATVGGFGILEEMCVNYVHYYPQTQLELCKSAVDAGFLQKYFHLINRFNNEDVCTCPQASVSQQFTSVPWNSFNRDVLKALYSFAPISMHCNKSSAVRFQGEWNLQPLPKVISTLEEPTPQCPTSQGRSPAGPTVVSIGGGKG
The experiment in a line: Effect on DBH activity in presence of dopamine by measuring Noradrenaline level. It counts as functional. Also on record: concentration or dose not given beside the values. The essentials:
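Inhibitor at 5 µM in 200 mM sodium acetate pH 5.0 containing N-ethylmaleimide, CuSO4, catalase, pargyline, fumarate and 20 mM ascorbate. Preincubated 20 min at 37 °C, then dopamine added as substrate and reacted 45 min at 37 °C. Stopped with perchloric acid and filtered. Noradrenaline formed quantified by HPLC-ECD (0.75 V). Residual activity given as % of control, mean ± SEM of three experiments.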

The test system of test [2] is Mus musculus. The experiment in a line: Decrease in noradrenaline tissue levels in mice heart at 100 mg/kg, po after 18 hrs. Format: functional, organism-based. Also on record: dose 100 mg/kg. The note with it: NMR1. The essentials: (§1)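 Male NMRI mice housed 10 per cage on a 12 h light/dark cycle at 22 °C. Compound given at 100 mg/kg by oral gavage in water vehicle. Animals decapitated at set times postdose; heart tissue held in 0.2 M perchloric acid for 12 h at 4 °C in the dark, then filtered. NA measured by HPLC with electrochemical detection. Expressed as % of vehicle control, mean ± SEM, n=4 per group.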

Test [3] concerns Rattus norvegicus. The experiment in a line: Decrease in noradrenaline tissue levels in rat at 100 mg/kg, po after 9 hrs. Format: functional, organism-based. Also on record: dose 100 mg/kg. Conditions: Wistar. Summed up: (§2)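 Male Wistar rats dosed orally by gavage at 100 mg/kg, with water as vehicle. Killed by decapitation 9 h postdose. Frontal and parietal cortex, left atrium and left ventricle taken, extracted in 0.2 M perchloric acid (12 h, 4 °C, dark) and filtered. Noradrenaline by HPLC-electrochemical detection, as % of control without inhibitor. Mean ± SEM, four animals per group.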

In test [4] the test system is Mus musculus. Kind of test: Effect on recovery of noradrenaline levels in mice at 100 mg/kg after 24 hrs. Format: functional. The essentials:
as §1

Test [5] is filed under the species Mus musculus. The experiment in a line: Effect on noradrenaline levels in mouse left ventricle after 9 hrs. Format: functional, organism-based. The note with it: NMR1, Heart left ventricle. Summed up:
(§3)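 Male NMRI mice given test compound or vehicle (water) orally by gavage at a range of doses. At 9 h postdose, decapitation. Tissue (left ventricle or brain parietal cortex) weighed, held in 0.2 M perchloric acid 12 h at 4 °C in the dark, then filtered by centrifugation. Noradrenaline measured by HPLC with electrochemical detection. Value given as % of vehicle control.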

For test [6], the species on record is Mus musculus. Kind of test: Decrease in noradrenaline tissue levels in mouse brain parietal cortex after 9 hrs. Format: functional, organism-based. Conditions: NMR1. Summed up: as §3
For test [7], the species on record is Rattus norvegicus. Kind of test: Decrease in noradrenaline tissue levels in rat brain parietal and frontal cortex. It counts as functional, organism-based. The note with it: Wistar, Cerebral cortex. The essentials: as §2
The test system of test [8] is Mus musculus. Kind of test: Time for maximum effect for noradrenaline tissue reduction at 100 mg/kg, po. It counts as functional, organism-based. Also on record: dose 100 mg/kg. Conditions: NMR1. Summed up: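 Mice given 100 mg/kg orally in water by gavage. Heart taken 6, 9, 18 and 24 h postdose and extracted in 0.2 M perchloric acid. Noradrenaline measured by HPLC with electrochemical detection, as % of control without inhibitor. Mean ± SEM, four animals per group. Time of maximum effect taken from the time course.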

Regarding `CNCCc1cnc(S)n1[C@H]1COc2ccccc2C1`, in test [1], the Activity stood at 2.2%.

As for `Oc1ccc2c(c1)C[C@@H](n1c(CCNCc3ccccc3)cnc1S)CO2`, in test [1], the Activity turned out to be 4.5%.

Regarding `NCCc1cnc(S)n1[C@H]1COc2ccc(F)cc2C1`, in test [1], the Activity came to 8%.

Regarding `Cl.NCc1c[nH]c(=S)n1[C@H]1CCc2c(F)cc(F)cc2C1` [NEPICASTAT HYDROCHLORIDE], the outcome in the test with Mus musculus [2], in the test on Rattus norvegicus [3] and in the test filed under Rattus norvegicus [7] was Active. Moreover, the Activity in test [1] was 0%; in the test on Mus musculus [4], 50%; in the test filed under Mus musculus [5] it was “Dose-dependent effect”; in the test filed under Mus musculus [6] it was “Dose-dependent effect”. Moreover, the Tmax in the test on Mus musculus [8] came to 9 h.

Consider `COc1ccc2c(c1)C[C@@H](n1c(CCN)cnc1S)CO2`, for which the Activity in test [1] is 54.5%.

With `NCCCc1cnc(S)n1[C@H]1CCc2c(F)cc(F)cc2C1`, the Activity in test [1] was 8.1%.

Consider `NCCc1cnc(S)n1[C@H]1COc2c(cc(F)c(F)c2F)C1`, for which the Activity in test [1] stood at 8.2%.

For the compound `COc1ccc2c(c1)C[C@@H](n1c(CCNCc3ccccc3)cnc1S)CO2`, the Activity in test [1] was determined as 66%.

Regarding `NCc1cnc(S)n1[C@H]1COc2ccccc2C1`, the Activity in test [1] is 0%.

Regarding `NCCc1cnc(S)n1[C@H]1COc2ccc([N+](=O)[O-])cc2C1`, the Activity in test [1] came out at 94.8%.

Turning to `NCCc1cnc(S)n1C1CSc2ccc(O)cc2C1` (stereo unspecified), the Activity in test [1] was 27.3%.

Turning to `NCCc1cnc(S)n1[C@H]1COc2c(cccc2[N+](=O)[O-])C1`, in test [1], the Activity worked out at 53.2%.

Consider `CNCCc1c[nH]c(=S)n1[C@H]1COc2c(F)cc(F)cc2C1`, for which the Activity in test [1] came out at 2.6%.

Take `NCCc1cnc(S)n1[C@H]1COc2c(O)cccc2C1`: the Activity in test [1] stood at 125%.

As for `NCCc1cnc(S)n1[C@H]1COc2cc(Cc3ccccc3)c(O)cc2C1`, the Activity in test [1] turned out to be 86.1%.

As for `NCc1cnc(S)n1[C@H]1COc2c(F)cc(F)cc2C1`, the result in the test with Mus musculus [2] was Active. The Activity in test [1] was 4.1%.

Consider `NCCc1cnc(S)n1[C@@H]1COc2c(F)cc(F)cc2C1`, for which the Activity in test [1] was determined as 50.2%.

On to `COc1cc(Cl)c2c(c1)C[C@@H](n1c(CCN)cnc1S)CO2`, for which the Activity in test [1] is 94%.

In the case of `COc1cc(Cl)cc2c1OC[C@H](n1c(CCN)cnc1S)C2`, in test [1], the Activity was found to be 36.7%.

For the compound `NCCc1cnc(S)n1[C@H]1COc2ccc(O)cc2C1`, in test [1], the Activity turned out to be 0%.

Regarding `NCCc1cnc(S)n1[C@H]1CCc2ccccc2C1`, the Activity in test [1] stood at 16.8%.

For `COc1ccc2c(c1)CC(n1c(CCN)cnc1S)CS2` (stereo unspecified), the Activity in test [1] amounted to 99.4%.

On to `NCCc1cnc(S)n1[C@H]1COc2ccccc2C1`, for which, in test [1], the Activity worked out at 3%.

For the compound `NCCc1cnc(S)n1[C@H]1COc2cc(F)c(F)cc2C1`, the Activity in test [1] turned out to be 9.4%.

Turning to `CNCCc1cnc(S)n1[C@H]1COc2ccc(O)cc2C1`, the Activity in test [1] stood at 15.5%.

As to `COc1cccc2c1OC[C@H](n1c(CCN)cnc1S)C2`, the Activity in test [1] was 6.9%.

Take `Cl.NCCc1cnc(S)n1[C@H]1COc2c(F)cc(F)cc2C1`: the outcome with Mus musculus [2] and in the test on Rattus norvegicus [3] was Active. Further, the results for the Activity (in test [1]; in the test on Mus musculus [4]; in the test listed under Mus musculus [5]) were 3.3%, 50% and “Dose-dependent effect”, respectively. Moreover, the result in the test listed under Mus musculus [6] and in the test listed under Rattus norvegicus [7] was inactive. The Tmax in the test with Mus musculus [8] was 9 h.

As to `NCCc1cnc(S)n1[C@H]1CCc2c(F)cc(F)cc2C1`, the outcome with Mus musculus [2] was Active. In test [1], the Activity is 1.6%.

On to `NCc1cnc(S)n1[C@H]1COc2ccc(O)cc2C1`, for which, in test [1], the Activity was determined as 17.8%.

For `NCCc1cnc(S)n1[C@H]1COc2c(F)cccc2C1`, the Activity in test [1] was 6.9%.
